Measured values as given in ChEMBL document CHEMBL5058577, “EUbOPEN Chemogenomics Library 2 (Multiplex)” (2022).

Test system: U2OS
Test: Multiplex assay against U2OS
Type: toxicity, cell-based
Details: human
Outline: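 Imaging took place on a CQ1 microscope at 37°C and 5% CO2 once compound had been added to live cells stained at seeding with Hoechst33342, BioTracker Green Microtubule Cytoskeleton Dye, MitoTracker Red and Annexin V Alexa Fluor 680. CellPathfinder machine-learning gating classed cells as Hoechst high-intensity objects or normal cells, classed normal cells as having healthy, pyknosed or fragmented nuclei, and classed pyknosed cells as mitotic or apoptotic. Tubulin, mitochondrial-mass and membrane-permeability phenotypes are per cents of the healthy-nucleus cells.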

[1] = 12 h, 1 µM, compound concentration 1 uM, replicate 1
[2] = 12 h, 1 µM, compound concentration 1 uM, replicate 2
[3] = 12 h, 10 µM, compound concentration 10 uM, replicate 1
[4] = 12 h, 10 µM, compound concentration 10 uM, replicate 2
[5] = 24 h, 1 µM, compound concentration 1 uM, replicate 1
[6] = 24 h, 1 µM, compound concentration 1 uM, replicate 2
[7] = 24 h, 10 µM, compound concentration 10 uM, replicate 1
[8] = 24 h, 10 µM, compound concentration 10 uM, replicate 2
[9] = 48 h, 1 µM, compound concentration 1 uM, replicate 1
[10] = 48 h, 1 µM, compound concentration 1 uM, replicate 2
[11] = 48 h, 10 µM, compound concentration 10 uM, replicate 1
[12] = 48 h, 10 µM, compound concentration 10 uM, replicate 2

SMILES: CC[C@H]1OC(=O)[C@H](C)[C@@H](O[C@H]2C[C@@](C)(OC)[C@@H](O)[C@H](C)O2)[C@H](C)[C@@H](O[C@@H]2O[C@H](C)C[C@H](N(C)C)[C@H]2O)[C@@]2(C)CC(C)=C(O2)[C@H](C)[C@@H](O)[C@]1(C)O
- Population Apoptotic (%) [1]: 50%
- Population Fragmented Nuclei (%) [1]: 19%
- Population Healthy Nuclei (%) [1]: 63%
- Population Hoechst High Intensity Objects (%) [1]: 3%
- Population Membrane Permeable-Phenotype (%) [1]: 33%
- Population Mitochondria Different-Phenotype (%) [1]: 23%
- Population Mitotic Cells (%) [1]: 50%
- Population Normal (%) [1]: 96%
- Population Pyknosed Nuclei (%) [1]: 17%
- Population Tubulin-Different-Phenotype (%) [1]: 25%
- Total Cell Count [1]: 226
- Population Apoptotic (%) [2]: 84%
- Population Fragmented Nuclei (%) [2]: 23%
- Population Healthy Nuclei (%) [2]: 62%
- Population Hoechst High Intensity Objects (%) [2]: 1%
- Population Membrane Permeable-Phenotype (%) [2]: 21%
- Population Mitochondria Different-Phenotype (%) [2]: 14%
- Population Mitotic Cells (%) [2]: 15%
- Population Normal (%) [2]: 98%
- Population Pyknosed Nuclei (%) [2]: 14%
- Population Tubulin-Different-Phenotype (%) [2]: 14%
- Total Cell Count [2]: 91
- Population Apoptotic (%) [3]: 65%
- Population Fragmented Nuclei (%) [3]: 34%
- Population Healthy Nuclei (%) [3]: 40%
- Population Hoechst High Intensity Objects (%) [3]: 7%
- Population Membrane Permeable-Phenotype (%) [3]: 82%
- Population Mitochondria Different-Phenotype (%) [3]: 63%
- Population Mitotic Cells (%) [3]: 34%
- Population Normal (%) [3]: 92%
- Population Pyknosed Nuclei (%) [3]: 25%
- Population Tubulin-Different-Phenotype (%) [3]: 89%
- Total Cell Count [3]: 223
- Population Apoptotic (%) [4]: 73%
- Population Fragmented Nuclei (%) [4]: 21%
- Population Healthy Nuclei (%) [4]: 47%
- Population Hoechst High Intensity Objects (%) [4]: 4%
- Population Membrane Permeable-Phenotype (%) [4]: 72%
- Population Mitochondria Different-Phenotype (%) [4]: 81%
- Population Mitotic Cells (%) [4]: 26%
- Population Normal (%) [4]: 95%
- Population Pyknosed Nuclei (%) [4]: 31%
- Population Tubulin-Different-Phenotype (%) [4]: 96%
- Total Cell Count [4]: 128
- Population Apoptotic (%) [5]: 65%
- Population Fragmented Nuclei (%) [5]: 20%
- Population Healthy Nuclei (%) [5]: 63%
- Population Hoechst High Intensity Objects (%) [5]: 4%
- Population Membrane Permeable-Phenotype (%) [5]: 20%
- Population Mitochondria Different-Phenotype (%) [5]: 15%
- Population Mitotic Cells (%) [5]: 35%
- Population Normal (%) [5]: 95%
- Population Pyknosed Nuclei (%) [5]: 16%
- Population Tubulin-Different-Phenotype (%) [5]: 17%
- Total Cell Count [5]: 256
- Population Apoptotic (%) [6]: 72%
- Population Fragmented Nuclei (%) [6]: 19%
- Population Healthy Nuclei (%) [6]: 64%
- Population Hoechst High Intensity Objects (%) [6]: 5%
- Population Membrane Permeable-Phenotype (%) [6]: 14%
- Population Mitochondria Different-Phenotype (%) [6]: 14%
- Population Mitotic Cells (%) [6]: 27%
- Population Normal (%) [6]: 94%
- Population Tubulin-Different-Phenotype (%) [6]: 10%
- Total Cell Count [6]: 115
- Population Apoptotic (%) [7]: 67%
- Population Fragmented Nuclei (%) [7]: 33%
- Population Healthy Nuclei (%) [7]: 36%
- Population Hoechst High Intensity Objects (%) [7]: 5%
- Population Membrane Permeable-Phenotype (%) [7]: 56%
- Population Mitochondria Different-Phenotype (%) [7]: 65%
- Population Mitotic Cells (%) [7]: 32%
- Population Normal (%) [7]: 94%
- Population Pyknosed Nuclei (%) [7]: 29%
- Population Tubulin-Different-Phenotype (%) [7]: 76%
- Total Cell Count [7]: 210
- Population Apoptotic (%) [8]: 82%
- Population Fragmented Nuclei (%) [8]: 24%
- Population Healthy Nuclei (%) [8]: 45%
- Population Hoechst High Intensity Objects (%) [8]: 4%
- Population Membrane Permeable-Phenotype (%) [8]: 75%
- Population Mitochondria Different-Phenotype (%) [8]: 86%
- Population Mitotic Cells (%) [8]: 17%
- Population Normal (%) [8]: 95%
- Population Pyknosed Nuclei (%) [8]: 30%
- Population Tubulin-Different-Phenotype (%) [8]: 88%
- Total Cell Count [8]: 121
- Population Apoptotic (%) [9]: 67%
- Population Fragmented Nuclei (%) [9]: 19%
- Population Healthy Nuclei (%) [9]: 54%
- Population Hoechst High Intensity Objects (%) [9]: 9%
- Population Membrane Permeable-Phenotype (%) [9]: 13%
- Population Mitochondria Different-Phenotype (%) [9]: 8%
- Population Mitotic Cells (%) [9]: 32%
- Population Normal (%) [9]: 91%
- Population Pyknosed Nuclei (%) [9]: 26%
- Population Tubulin-Different-Phenotype (%) [9]: 11%
- Total Cell Count [9]: 300
- Population Apoptotic (%) [10]: 78%
- Population Fragmented Nuclei (%) [10]: 32%
- Population Healthy Nuclei (%) [10]: 58%
- Population Hoechst High Intensity Objects (%) [10]: 2%
- Population Membrane Permeable-Phenotype (%) [10]: 12%
- Population Mitochondria Different-Phenotype (%) [10]: 12%
- Population Mitotic Cells (%) [10]: 21%
- Population Normal (%) [10]: 97%
- Population Pyknosed Nuclei (%) [10]: 9%
- Population Tubulin-Different-Phenotype (%) [10]: 7%
- Total Cell Count [10]: 147
- Population Apoptotic (%) [11]: 85%
- Population Fragmented Nuclei (%) [11]: 37%
- Population Healthy Nuclei (%) [11]: 31%
- Population Hoechst High Intensity Objects (%) [11]: 7%
- Population Membrane Permeable-Phenotype (%) [11]: 58%
- Population Mitochondria Different-Phenotype (%) [11]: 55%
- Population Mitotic Cells (%) [11]: 14%
- Population Normal (%) [11]: 92%
- Population Pyknosed Nuclei (%) [11]: 31%
- Population Tubulin-Different-Phenotype (%) [11]: 63%
- Total Cell Count [11]: 236
- Population Apoptotic (%) [12]: 83%
- Population Fragmented Nuclei (%) [12]: 20%
- Population Healthy Nuclei (%) [12]: 42%
- Population Hoechst High Intensity Objects (%) [12]: 9%
- Population Membrane Permeable-Phenotype (%) [12]: 62%
- Population Mitochondria Different-Phenotype (%) [12]: 81%
- Population Mitotic Cells (%) [12]: 16%
- Population Normal (%) [12]: 90%
- Population Pyknosed Nuclei (%) [12]: 36%
- Population Tubulin-Different-Phenotype (%) [12]: 88%
- Total Cell Count [12]: 112
